Data published in ChEMBL document CHEMBL3244283, “Synthesis and biological activity of potential antimetabolites” (1977).
≈ marks a conversion by molar mass, not a printed value. Calls of active or inactive are those of the source. The calls are words filed in the database; no cut-off is given here.

Legend:
L1210 = assay: Antitumor activity against mouse L1210 cells allografted in BDF1 mouse; type: functional, cell-based
How it was run: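 Run through the NCI routine preliminary in vivo screen (2LE system). L1210 lymphoid leukemia was carried in BDF1 host mice.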

[1] = Cytotoxicity against human NCI-[…] cells assessed as growth inhibition; type: functional
How it was run: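 Run through the NCI routine preliminary in vitro cell-culture screen (9KB system) on human epidermoid carcinoma of the nasopharynx. ED50 is the concentration giving 50% growth inhibition relative to untreated controls.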

Escherichia coli [2] = assay: Inhibition of Escherichia coli aspartate transcarbamylase assessed as interaction between aspartate and carbamyl phosphate at 66 mM relative to control
How it was run: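 E. coli aspartate transcarbamylase (0.1 per ml) catalysed the reaction of 5 mM aspartate with 4 mM carbamyl phosphate. Test agent was present at 66 mM, and phosphate at the same concentration served as a comparison. Enzyme activity was read colorimetrically. Inhibition is expressed as a percentage relative to the uninhibited reaction.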

Escherichia coli [3] = assay: Irreversible inhibition of Escherichia coli aspartate transcarbamylase in presence of aspartate
Escherichia coli [4] = assay: Irreversible inhibition of Escherichia coli aspartate transcarbamylase in absence of aspartate

Compound | Activity (L1210) | ED50 [1] | inhibition (Escherichia coli [2]) | inhibition (Escherichia coli [3]) | inhibition (Escherichia coli [4])
NC(Cc1ccc(O)cc1)C(=O)CCl (stereo not drawn) | inactive | 2.1 µg/mL (≈ 9.83 µM) | – | – | –
O=C(CCl)NP(=O)([O-])[O-].[Li+].[Li+] | inactive | 2.5 µg/mL | 60% | inactive | inactive
CC(C)CC(N)C(=O)CCl (stereo not drawn) | inactive | 7.6 µg/mL (≈ 46.4 µM) | – | – | –
NC(Cc1ccccc1)C(=O)CCl (stereo not drawn) | inactive | 4 µg/mL (≈ 20.2 µM) | – | – | –
NCCCCC(N)C(=O)CCl (stereo not drawn) | inactive | 2.7 µg/mL (≈ 15.1 µM) | – | – | –
